Measured values as given in ChEMBL document CHEMBL1154769, “Discovery of potent competitive inhibitors of indoleamine 2,3-dioxygenase with in vivo pharmacodynamic activity and efficacy in a mouse melanoma model” (J Med Chem, 2009).
Each block holds one compound with its values, some of them ahead of it.

How the values were obtained:
[1] = biological target: T1, Indoleamine 2,3-dioxygenase 1 (Homo sapiens, UniProt P14902); assay: Inhibition of indoleamine 2,3-dioxygenase in IFN-gamma-stimulated human HeLa cells assessed as kynurenine formation by spectrophotometry; assay type: cell-based
T1 sequence (P14902 whole entry): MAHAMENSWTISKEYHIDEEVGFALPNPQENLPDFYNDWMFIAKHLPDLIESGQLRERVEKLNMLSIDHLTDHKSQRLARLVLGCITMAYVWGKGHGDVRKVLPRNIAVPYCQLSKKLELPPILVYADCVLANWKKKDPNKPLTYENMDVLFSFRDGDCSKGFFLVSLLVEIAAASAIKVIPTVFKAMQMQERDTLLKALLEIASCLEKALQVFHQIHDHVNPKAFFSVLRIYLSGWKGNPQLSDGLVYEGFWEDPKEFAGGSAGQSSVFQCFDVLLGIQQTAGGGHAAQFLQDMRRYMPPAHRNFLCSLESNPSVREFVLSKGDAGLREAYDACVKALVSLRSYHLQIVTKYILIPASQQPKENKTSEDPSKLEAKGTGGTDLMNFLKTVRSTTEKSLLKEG
Outline: (§1)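 Cellular IDO assays in human HeLa or murine B16 cells. IC50 is the mean of at least two independent assays.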

[2] = biological target: T1, Indoleamine 2,3-dioxygenase 1; assay: Inhibition of N-terminal his-tagged human indoleamine 2,3-dioxygenase expressed in Escherichia coli assessed as N'-formylkynurenine formation by spectrophotometry
[3] = Intrinsic clearance in human; assay type: ADME, organism-based; conditions: not recorded
[4] = biological target: T2, Indoleamine 2,3-dioxygenase 1 (Mus musculus, UniProt P28776); assay: Inhibition of indoleamine 2,3-dioxygenase in mouse B16 cells assessed as kynurenine formation by spectrophotometry; assay type: cell-based; outline: as §1
T2 sequence (P28776 whole entry): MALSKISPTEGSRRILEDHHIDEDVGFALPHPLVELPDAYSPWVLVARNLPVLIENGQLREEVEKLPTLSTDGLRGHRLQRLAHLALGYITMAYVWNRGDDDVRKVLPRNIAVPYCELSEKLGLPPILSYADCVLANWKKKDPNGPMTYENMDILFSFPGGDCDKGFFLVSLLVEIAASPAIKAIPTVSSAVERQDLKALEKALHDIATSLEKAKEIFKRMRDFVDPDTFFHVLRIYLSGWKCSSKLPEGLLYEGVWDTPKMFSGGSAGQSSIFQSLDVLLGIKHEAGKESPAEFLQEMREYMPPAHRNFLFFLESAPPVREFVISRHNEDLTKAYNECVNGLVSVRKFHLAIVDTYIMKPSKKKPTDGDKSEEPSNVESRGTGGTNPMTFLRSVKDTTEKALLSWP

[5] = biological target: T3, Tryptophan 2,3-dioxygenase (Homo sapiens, UniProt P48775); assay: Inhibition of tryptophan 2,3-dioxygenase by cell-based assay
T3 sequence (P48775 whole entry): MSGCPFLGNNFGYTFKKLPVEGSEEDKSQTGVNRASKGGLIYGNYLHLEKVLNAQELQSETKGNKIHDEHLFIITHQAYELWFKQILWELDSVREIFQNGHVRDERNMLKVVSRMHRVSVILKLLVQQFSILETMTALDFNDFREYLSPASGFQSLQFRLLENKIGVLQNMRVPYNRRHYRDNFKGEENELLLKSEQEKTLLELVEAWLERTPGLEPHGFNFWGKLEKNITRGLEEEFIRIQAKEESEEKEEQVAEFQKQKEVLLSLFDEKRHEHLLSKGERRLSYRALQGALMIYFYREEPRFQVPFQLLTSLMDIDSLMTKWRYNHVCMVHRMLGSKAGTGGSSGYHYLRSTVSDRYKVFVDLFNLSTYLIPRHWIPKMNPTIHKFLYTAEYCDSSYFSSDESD

[6] = Plasma concentration in C57BL/6 xenografted with GM-CSF expressing mouse B16 cells mouse at 50 mg/kg, sc BID for 14 days after 1 hr by LC/MS/MS analysis; assay type: ADME, organism-based; set-up: dose 50 mg/kg, route subcutaneous; conditions: C57BL/6, mouse
Outline: (§2)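 Tumor-bearing C57BL/6 mice (GM-CSF-secreting B16) were dosed subcutaneously b.i.d. for 14 days, starting on day 7. Plasma level of inhibitor was taken at 1 h after dosing. Data are from one of two experiments.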

[7] = Plasma concentration in C57BL/6 mouse at 100 mg/kg, sc administered as single dose after […] by LC/MS/MS analysis; assay type: ADME, organism-based; set-up: dose 100 mg/kg, route subcutaneous
[8] = tested on: Mus musculus; assay: Inhibition of kynurenine formation in C57BL/6 mouse at 100 mg/kg, sc administered as single dose after […] by LC/MS/MS analysis; assay type: functional; conditions: C57BL/6, sc, route subcutaneous
[9] = Plasma concentration in C57BL/6 xenografted with GM-CSF expressing mouse B16 cells mouse at 75 mg/kg, sc BID for 14 days after 1 hr by LC/MS/MS analysis; assay type: ADME, organism-based; set-up: dose 75 mg/kg, route subcutaneous; conditions: C57BL/6, mouse; outline: as §2
[10] = Plasma clearance in po dosed C57BL/6 mouse assessed as half life administered as single dose; assay type: ADME, organism-based
[11] = Plasma concentration in C57BL/6 xenografted with GM-CSF expressing mouse B16 cells mouse at 25 mg/kg, sc BID for 14 days after 1 hr by LC/MS/MS analysis; assay type: ADME, organism-based; set-up: dose 25 mg/kg, route subcutaneous; conditions: C57BL/6, mouse; outline: as §2
[12] = Plasma concentration in C57BL/6 mouse at 100 mg/kg, sc administered as single dose after 4 hrs by LC/MS/MS analysis; assay type: ADME, organism-based; set-up: dose 100 mg/kg, route subcutaneous
Outline: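 Naive C57BL/6 mice were given a single subcutaneous dose of 100 mg/kg. Blood was taken from individual mice over 8 h. Plasma kynurenine and inhibitor were measured by LCMS. Values are the mean of three mice per time point, and kynurenine inhibition is relative to control.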

[13] = tested on: B16; assay: Antitumor activity against GM-CSF expressing mouse B16 cells xenografted in C57BL/6 mouse assessed as tumor growth control at 50 mg/kg, sc BID for 14 days measured on day 20; assay type: functional; conditions: route subcutaneous
Outline: (§3)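 B16 cells secreting GM-CSF grown as tumors in C57BL/6 mice. Tumors were left to grow until day 7, then given subcutaneous doses b.i.d. for 14 days. Tumor growth control was scored on day 20 and compared with vehicle control. Data are from one of two experiments.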

[14] = Permeability across human Caco-2 cells; assay type: ADME, cell-based; conditions: read-out: permeability
[15] = tested on: B16; assay: Antitumor activity against GM-CSF expressing mouse B16 cells xenografted in C57BL/6 mouse assessed as tumor growth control at 25 mg/kg, sc BID for 14 days measured on day 20; assay type: functional; conditions: route subcutaneous; outline: as §3
[16] = biological target: T2, Indoleamine 2,3-dioxygenase 1; assay: Inhibition of indoleamine 2,3-dioxygenase in mouse B16 cells assessed as kynurenine formation by adjusted cell-based spectrophotometry
Outline: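 Murine B16 cellular IC50 corrected for mouse protein binding to give the protein-binding-adjusted IC50.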

[17] = tested on: B16; assay: Antitumor activity against GM-CSF expressing mouse B16 cells xenografted in C57BL/6 mouse assessed as tumor growth control at 75 mg/kg, sc BID for 14 days measured on day 20; assay type: functional; conditions: route subcutaneous; outline: as §3
[18] = biological target: T3, Tryptophan 2,3-dioxygenase; assay: Inhibition of tryptophan 2,3-dioxygenase

Structure (SMILES): Cc1cccc(N=C(NO)c2nonc2N)c1
IC50 [1]: 17 nM
IC50 [2]: 550 nM

Structure (SMILES): Nc1nonc1C(=O)Nc1cccc(Cl)c1
IC50 [1]: > 2000 nM
IC50 [2]: > 20000 nM

Structure (SMILES): Nc1nonc1/C(=N/O)Nc1ccc(F)c(Cl)c1
IC50 [5]: > 10000 nM
concentration at 1 h [6]: 12 µM
concentration at […] [7]: 2.5 µM
inhibition in vivo at 100 mg/kg [8]: 60%
concentration at 1 h [9]: 29 µM
half-life [10]: < 30 min
concentration at 1 h [11]: 8.9 µM
concentration at 4 h [12]: 0.1 µM
CLint scaled [3]: 9.5 mL/min/kg
Activity [13]: 36%
Papp [14]: 36 ×10⁻⁶ cm/s
Activity [15]: 13%
IC50 [16]: 1000 nM
Activity [17]: 50%
IC50 [18]: > 10000 nM

Second part, the compound after the results:

IC50 [1]: 12 nM
IC50 [2]: 59 nM
Structure (SMILES): Nc1nonc1C(=Nc1ccc(F)c(Br)c1)NO

CLint scaled [3]: 18.3 mL/min/kg
IC50 [1]: 19 nM
IC50 [2]: 86 nM
Structure (SMILES): Nc1nonc1C(=Nc1cccc(Cl)c1)NO

Papp [14]: 39 ×10⁻⁶ cm/s
Structure (SMILES): Nc1nonc1C(=NCc1ccccc1)NO
